Results from different studies.
Lines come from different studies, so protocols differ.
Target: Serine/threonine-protein kinase MRCK alpha (CDC42BPA, Homo sapiens, UniProt Q5VT25)

Compound | test | conditions | remaining binding [%]
COc1ncc2cc3ccccc3nc2c1C#N | cell-free assay, competition with immobilised ligand | 5 µM | 100
COc1cnc(Nc2cccc(S(N)(=O)=O)c2)nc1N1CCN(c2ccccc2)CC1 | binding, competition with immobilised ligand | 1 µM | 97
COc1ccnn2ncc(-c3ccnc(N(C)C)n3)c12 | binding | 1 µM | 100
CCN1CCN(Cc2ccc(C(=O)Nc3ccc(C)c(Oc4ccc5c(c4)CC(=O)N5)c3)cc2C(F)(F)F)CC1 | binding, competition with immobilised ligand | 1 µM | 100
CN(C)CC#Cc1ccc(OCCCc2sc(N3CCc4cccc(C(=O)Nc5nc6ccccc6s5)c4C3)nc2C(=O)O)c(F)c1 | cell-free assay, competition with immobilised ligand | 1 µM | 97
CC1CCCN1c1nccc(-c2cnn3ncccc23)n1 (stereo not shown) | binding | 1 µM | 100
COc1cc(-c2cn(C3CCc4c(F)cccc4N(CC(F)(F)F)C3=O)nn2)ccc1-n1cnc(C)c1 (stereo not shown) | cell-free assay, competition with immobilised ligand | 1 µM | 100
O=C(NCC1CCOCC1)c1n[nH]cc1NC(=O)c1c(F)cccc1F | binding, competition with immobilised ligand | 1 µM | 100
CN1CCN(c2cnc3c(C4CCN(C(=O)c5ccc(OC(F)(F)F)cc5N)CC4)ncnc3c2)CC1 | cell-free assay, competition with immobilised ligand | 1 µM | 100
CN(c1nccc(-c2cnn3ncccc23)n1)C1CC1 | binding | 1 µM | 100
Cc1cc(-n2nc(Cc3cc(F)cc(C(F)(F)F)c3)nc2C)ccc1C(N)=O | cell-free assay, competition with immobilised ligand | 1 µM | 100
N[C@H]1CCN(c2nccc(-c3cnn4ncccc34)n2)C1 | binding | 1 µM | 84
O=C1CCc2cc(Nc3cc(OC4CCOCC4)c([N+](=O)[O-])cc3Cl)ccc2N1 | cell-free assay, competition with immobilised ligand | 1 µM | 91
CN(C)c1ncc(F)c(-c2cnn3ncccc23)n1 | binding | 1 µM | 100
O=C(c1ccc(Nc2ncc(Cl)c(-c3cc4ccccc4s3)n2)cc1)N1CCC(N2CCCC2)CC1 | binding, competition with immobilised ligand | 1 µM | 14
F[C@@H]1CCN(c2nccc(-c3cnn4ncccc34)n2)C1 | binding | 1 µM | 100
C[C@@H](c1ccc(-n2cnc3c(N)ncnc32)cc1)N1CCc2nn(C)c(Cc3ccccc3)c2C1=O | binding, competition with immobilised ligand | 0.1 µM | 91
O=C(c1ccc(Nc2ncc(Cl)c(-c3ccc(Cl)s3)n2)cc1)N1CCC(N2CCCC2)CC1 | binding, competition with immobilised ligand | 1 µM | 53
CN(C)c1nccc(-c2cnn3ncccc23)n1 | binding | 1 µM | 100
O=C(Nc1cccnn1)N1CCC(=Cc2cccc(Oc3ccc(C(F)(F)F)cn3)c2)CC1 | cell-free assay, competition with immobilised ligand | 1 µM | 95
c1cncc(-c2cccc(Nc3nccc(NC4CCCCC4)n3)c2)c1 | binding, competition with immobilised ligand | 10 µM | 100
O=C(NCCCN1CCOCC1)c1ccc(Nc2nccc(-c3cc4ccccc4s3)n2)cc1 | binding, competition with immobilised ligand | 1 µM | 72
